We go through 16 molecules from ChEMBL document CHEMBL1165914, “Characterization of 4-methyl-2-oxo-1,2-dihydroquinolin-6-yl acetate as an effective antiplatelet agent” (2010).

Active and inactive are the calls of the source. The calls are words filed in the database; no cut-off is given here.

The species named for assay [1] is Homo sapiens. Kind of assay: Inhibition of human platelet CRTAase assessed as inhibition of acetylation of glutathione S-transferase. As to conditions: concentration not given here. Also on record: concentration or dose not given beside the values. A digest of the protocol: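 Platelet lysate as enzyme source. Acetoxy substrate preincubated with CRTAase and GST in potassium phosphate buffer pH 6.5, 37 °C, 10 min; GSH and CDNB then added and absorbance read at 340 nm. Activity unit is % inhibition of GST activity; mean of five observations.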

Assay [2] relates to Platelet. Kind of assay: Antiplatelet activity in human platelet rich plasma assessed as inhibition of ADP-induced platelet aggregation measured for 6 mins by aggregometry. The class given is functional.
In assay [3] the test system is Rattus norvegicus. Kind of assay: Ex vivo antiplatelet activity in Sprague-Dawley rat platelets assessed as inhibition of arachidonic acid-induced platelet aggregation at 133 umole/kg, po after 24 hrs by aggregometry. The class given is functional, organism-based. An outline of the steps:
(§1)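 Rats dosed orally and killed 24 h later. Blood taken by cardiac puncture and centrifuged as for PRP/PPP preparation (180g 10 min; 2500g 10 min). ADP- or AA-induced aggregation then measured by light-transmittance aggregometry.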

In assay [4] the test system is Rattus norvegicus. Kind of assay: Ex vivo antiplatelet activity in Sprague-Dawley rat platelets assessed as inhibition of ADP-induced platelet aggregation at 133 umole/kg, po after 24 hrs by aggregometry. It is filed as functional, organism-based. A digest of the protocol: as §1
In assay [5] the test system is Rattus norvegicus. Kind of assay: Inhibition of COX1 in po dosed Sprague-Dawley rat after 24 hrs by ELISA. The class given is functional, organism-based. For orientation: An ELISA detects its analyte on a solid surface through an enzyme-linked reagent.
The species entered for assay [6] is Homo sapiens. Kind of assay: Activation of human platelet NOS assessed as increase in nitric oxide level by flow cytometry. An outline of the steps: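 Platelets incubated with compounds, then intracellular NO measured by flow cytometry following the Imrich and Kobzik method.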
(In general: Flow cytometry measures light scatter and fluorescence of single cells or particles in a stream.)

Assay [7] concerns Platelet. Kind of assay: Antiplatelet activity in human platelet rich plasma assessed as inhibition of arachidonic acid-induced platelet aggregation measured for 6 mins by aggregometry. The class given is functional.
Assay [8] deals with Rattus norvegicus. Kind of assay: Inhibition of COX1 in po dosed Sprague-Dawley rat after 24 hrs by ELISA relative to control. The class given is functional.

Broadly, the inhibition is the relative decrease from the control value, in per cent. For `CCc1c(C)c2cccc(OC(C)=O)c2[nH]c1=O`, the inhibition in the assay filed under Homo sapiens [1] turned out to be 11.5%.
In the case of `CCOC(=O)Cn1c(=O)cc(C)c2ccc(OC(C)=O)cc21`, the inhibition in the assay listed under Homo sapiens [1] amounted to 10%. In addition, in the assay with Platelet [2], the inhibition entry is “Active”.
The corresponding values for `CCOC(=O)COc1cc(C)c2ccc(OC(C)=O)cc2n1` are 13.2% and “inactive”.
Consider `Cc1cc(=O)[nH]c2ccc(O)cc12`, for which the inhibition in the assay filed under Homo sapiens [1] stood at 0%. Moreover, the inhibition entry with Rattus norvegicus [3], in the assay with Rattus norvegicus [4] and in the assay on Rattus norvegicus [5] was “inactive” throughout.
As for `CC(=O)Oc1ccc2[nH]c(=O)cc(C)c2c1`, in the assay filed under Homo sapiens [1], the inhibition was 31%. The outcome in the assay filed under Homo sapiens [6] was Active. Further, the inhibition entry in the assay with Platelet [2], in the assay with Platelet [7], in the assay on Rattus norvegicus [3] and in the assay on Rattus norvegicus [4] was “Active” throughout. The “fold change (FC)” value with Rattus norvegicus [8] was determined as 3.5.
For the molecule `CC(=O)Oc1ccc2c(C)cc(=O)[nH]c2c1`, the inhibition in the assay listed under Homo sapiens [1] turned out to be 13.2%. In addition, the outcome in the assay filed under Homo sapiens [6] was Active. Moreover, the inhibition entry in the assay on Platelet [2] was “Active”.
Turning to `CCCCCCc1c(C)c2ccc(OC(C)=O)cc2[nH]c1=O`, the inhibition in the assay listed under Homo sapiens [1] is 2%.
With `CC(=O)Oc1cccc2c(C)cc(=O)[nH]c12`, in the assay listed under Homo sapiens [1], the inhibition worked out at 12%. Further, in the assay filed under Homo sapiens [6], the result was Active. Further, the inhibition entry with Platelet [2] was “Active”.
With `CCc1c(C)c2ccc(OC(C)=O)cc2[nH]c1=O`, the inhibition in the assay filed under Homo sapiens [1] amounted to 13%.
In the case of `CC(=O)Oc1ccccc1C(=O)O`, the inhibition result in the assay with Rattus norvegicus [3], with Rattus norvegicus [4] and with Rattus norvegicus [5] was “Active” in each case.
Take `CCOC(=O)COc1cc(C)c2cc(OC(C)=O)ccc2n1`: in the assay filed under Homo sapiens [1], the inhibition turned out to be 28.6%. Also, the inhibition result in the assay on Platelet [2] is “inactive”.
Consider `CCCCCCc1c(C)c2cccc(OC(C)=O)c2[nH]c1=O`, for which, in the assay listed under Homo sapiens [1], the inhibition came to 0%.
With `CCc1c(C)c2cc(OC(C)=O)ccc2[nH]c1=O`, the inhibition in the assay listed under Homo sapiens [1] came out at 26%.
With `CC(=O)Oc1cc(=O)[nH]c2ccccc12`, the inhibition in the assay filed under Homo sapiens [1] was found to be 0%.
On to `CCOC(=O)Cn1c(=O)cc(C)c2cc(OC(C)=O)ccc21`, for which the inhibition in the assay listed under Homo sapiens [1] worked out at 23%. The inhibition result with Platelet [2] was “Active”.
`CCCCCCc1c(C)c2cc(OC(C)=O)ccc2[nH]c1=O`: the inhibition in the assay filed under Homo sapiens [1] turned out to be 7%.
